For one assay, the species on record is Sus scrofa. As to the kind of experiment: Inhibition of calcium channel in pig carotid artery assessed as relaxation of KCl-induced tissue contraction at 1 uM to 30 mM. Format: tissue-based. The essentials:
(§1)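 Arterial strips equilibrated 90-120 min in PSS at 37 °C, pH 7.4, bubbled with 100% O₂, under ~2 g passive force (near L_0), and repeatedly contracted with 110 mM KCl (equimolar NaCl substitution) until force stabilized. Then precontracted with 110 mM KCl PSS to stable force; cumulative compound addition (1 μM to 30 mM), DMSO vehicle control. Force expressed as percent of initial maximal KCl response at each concentration.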

Assay [1] in a line: Inhibition of calcium channel in pig carotid artery assessed as relaxation of KCl-induced tissue contraction. Format: tissue-based, Sus scrofa. An outline of the steps:
as §1

Each structure is given as a SMILES string.

Broadly, the inhibition is the share of the control response that was lost under treatment. As a reminder, the IC50 is the point on the concentration scale where inhibition reaches its midpoint. `CCOC(=O)C1=C(C)N(CC)C(=O)NC1c1ccccc1` (stereo not drawn): the inhibition in the assay filed under Sus scrofa is 40%. Also, in assay [1], the IC50 was 100 µM. Take `CCCCCCCCCCN1C(=O)NC(c2ccccc2)C(C(=O)OCC)=C1C` (stereo not drawn): in the assay filed under Sus scrofa, the inhibition amounted to 40%. In addition, the IC50 in assay [1] worked out at 100 µM. The corresponding values for `CCCCCN1C(=O)NC(c2ccccc2)C(C(=O)OCC)=C1C` (stereo not drawn) are 40% and 100 µM.

Consider `CCCCN1C(=O)NC(c2ccccc2)C(C(=O)OCC)=C1C` (stereo not drawn), for which the inhibition in the assay filed under Sus scrofa is 40%. In addition, in assay [1], the IC50 is 100 µM. In the case of `COC(=O)C1=C(C)NC(C)=C(C(=O)OC)C1c1ccccc1[N+](=O)[O-]` [NIFEDIPINE], the IC50 in assay [1] is 10 µM. Take `C=CCN1C(=O)NC(c2ccccc2)C(C(=O)OCC)=C1C` (stereo not drawn): in the assay listed under Sus scrofa, the inhibition was 40%. Also, the IC50 in assay [1] was 100 µM. The corresponding values for `CCCN1C(=O)NC(c2ccccc2)C(C(=O)OCC)=C1C` (stereo not drawn) are 40% and 100 µM.
